Measurements published in ChEMBL document CHEMBL1152781, “Design, synthesis, and structure-activity analysis of isoform-selective retinoic acid receptor beta ligands” (J Med Chem, 2009).
In brackets after ≈: the same amount, converted by molar mass. Activity calls are given as the source filed them. The calls are words filed in the database; no cut-off is given here.

Columns and labels:
[1] = target: T1, Retinoic acid receptor beta (Homo sapiens) (UniProt P10826); experiment: Agonist activity at RARbeta2 expressed in mouse NIH3T3 cells by R-SAT assay relative to Am-580; type: functional, cell-based
T1 sequence (whole entry): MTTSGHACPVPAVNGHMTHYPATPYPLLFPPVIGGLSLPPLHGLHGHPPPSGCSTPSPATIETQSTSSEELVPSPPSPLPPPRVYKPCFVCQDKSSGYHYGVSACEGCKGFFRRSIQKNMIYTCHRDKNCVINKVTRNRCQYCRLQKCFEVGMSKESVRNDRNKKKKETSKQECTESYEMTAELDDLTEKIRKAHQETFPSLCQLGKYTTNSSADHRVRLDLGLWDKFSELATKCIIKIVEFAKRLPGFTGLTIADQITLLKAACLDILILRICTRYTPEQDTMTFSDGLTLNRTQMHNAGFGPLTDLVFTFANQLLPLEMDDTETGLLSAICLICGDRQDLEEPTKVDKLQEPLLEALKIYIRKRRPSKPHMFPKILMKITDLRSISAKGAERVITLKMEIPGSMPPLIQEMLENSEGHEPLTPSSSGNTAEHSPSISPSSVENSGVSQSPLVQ
Outline: (§1)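 High-throughput cell-proliferation functional assay (R-SAT). Efficacy is expressed relative to reference agonist AM-580, which is set to 100%. pEC50 and efficacy are means of at least three experiments ± SD. […] Where marked, efficacy is the maximum at concentrations <10 µM.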

[2] = target: T1, Retinoic acid receptor beta (Homo sapiens); experiment: Activity at RARbeta1 expressed in mouse NIH3T3 cells at <10 uM by R-SAT assay relative to Am-580; type: cell-based; outline: as §1
[3] = target: T2, Retinoic acid receptor alpha (Homo sapiens, UniProt P10276); experiment: Activity at RARalpha expressed in mouse NIH3T3 cells by R-SAT assay; type: cell-based; conditions: for pEC50: nih3t3
T2 sequence (P10276 whole entry): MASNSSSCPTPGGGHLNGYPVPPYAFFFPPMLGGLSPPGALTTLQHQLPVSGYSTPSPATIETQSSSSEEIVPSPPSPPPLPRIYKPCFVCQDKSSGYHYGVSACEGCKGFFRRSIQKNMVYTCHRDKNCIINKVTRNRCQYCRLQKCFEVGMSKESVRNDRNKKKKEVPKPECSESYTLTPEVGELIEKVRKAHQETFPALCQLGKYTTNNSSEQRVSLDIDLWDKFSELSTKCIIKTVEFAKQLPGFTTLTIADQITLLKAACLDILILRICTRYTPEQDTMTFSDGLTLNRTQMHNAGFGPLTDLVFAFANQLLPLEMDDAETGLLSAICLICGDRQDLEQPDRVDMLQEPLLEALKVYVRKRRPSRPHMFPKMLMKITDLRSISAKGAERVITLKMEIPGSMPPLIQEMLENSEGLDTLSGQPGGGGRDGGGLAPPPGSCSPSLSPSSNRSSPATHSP

[4] = target: T3, Retinoic acid receptor gamma (Homo sapiens) (UniProt P13631); experiment: Activity at RARgamma expressed in mouse NIH3T3 cells at <10 uM by R-SAT assay relative to Am-580; type: cell-based; outline: as §1
T3 sequence (whole entry): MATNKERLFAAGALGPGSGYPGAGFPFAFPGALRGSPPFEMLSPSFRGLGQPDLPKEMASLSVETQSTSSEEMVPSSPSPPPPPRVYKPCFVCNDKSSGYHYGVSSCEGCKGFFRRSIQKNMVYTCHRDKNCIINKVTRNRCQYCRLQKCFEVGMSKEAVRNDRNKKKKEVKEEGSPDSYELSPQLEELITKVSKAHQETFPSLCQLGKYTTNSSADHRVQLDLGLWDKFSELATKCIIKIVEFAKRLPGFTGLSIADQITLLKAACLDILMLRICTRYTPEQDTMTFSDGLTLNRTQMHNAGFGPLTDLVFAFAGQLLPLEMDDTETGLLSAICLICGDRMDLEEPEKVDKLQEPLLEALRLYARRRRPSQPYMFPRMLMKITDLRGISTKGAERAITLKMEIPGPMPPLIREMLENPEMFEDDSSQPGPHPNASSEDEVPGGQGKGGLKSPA

[5] = target: T4, Retinoic acid receptor beta (Homo sapiens, UniProt P10826); experiment: Agonist activity at RARbeta2 expressed in mouse NIH3T3 cells by R-SAT assay; type: functional, cell-based; conditions: for pEC50: nih3t3
T4 sequence (P10826 whole entry): T1 sequence (whole entry)

[6] = target: T1, Retinoic acid receptor beta (Homo sapiens); experiment: Activity at RARbeta1 expressed in mouse NIH3T3 cells by R-SAT assay relative to Am-580; type: cell-based; outline: as §1
[7] = target: T4, Retinoic acid receptor beta; experiment: Activity at RARbeta1 expressed in mouse NIH3T3 cells by R-SAT assay; type: cell-based
[8] = target: T3, Retinoic acid receptor gamma (Homo sapiens); experiment: Activity at RARgamma expressed in mouse NIH3T3 cells by R-SAT assay relative to Am-580; type: cell-based; outline: as §1
[9] = target: T5, Retinoic acid receptor gamma (Homo sapiens, UniProt P13631); experiment: Activity at RARgamma expressed in mouse NIH3T3 cells by R-SAT assay; type: cell-based; conditions: for pEC50: nih3t3
T5 sequence (P13631 whole entry): T3 sequence (whole entry)

[10] = Aqueous solubility in phosphate buffer at pH 7.4; type: physicochemical
[11] = Lipophilicity, Log P of the compound; type: physicochemical; conditions: octanol/water
Outline: (§2)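 Lipophilicity descriptors, cLogD at pH 7.4 and cLogP, are mostly calculated. Values in parentheses are experimentally determined.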

[12] = system: NTERA2; experiment: Induction of neurite outgrowth in human NTERA2 cells; type: functional, cell-based
[13] = Metabolic stability in human liver microsomes assessed as intrinsic clearance; type: ADME, Microsome
Outline: (§3)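 Liver microsomes, rat or human, as stated per line. Read-out is intrinsic clearance in µL/(min·mg) protein. Hepatic extraction was calculated without correcting for the unbound fraction of drug in plasma.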

[14] = Metabolic stability in rat liver microsomes assessed as intrinsic clearance; type: ADME, Microsome; outline: as §3
[15] = Distribution coefficient, log D of the compound; type: physicochemical; conditions: octanol/water; outline: as §2
[16] = system: MCF7; experiment: Inhibition of human MCF7 cell proliferation; type: functional, cell-based
[17] = system: MCF7; experiment: Inhibition of human MCF7 cell proliferation assessed as inhibition of DNA synthesis by [3H]thymidine incorporation assay; type: functional, cell-based
[18] = target: T1, Retinoic acid receptor beta (Homo sapiens); experiment: Activation of RARbeta2 expressed in HEK293 cells after 48 hrs by RARE-luciferase reporter gene assay; type: cell-based
[19] = system: NIH3T3; experiment: Selectivity for RARbeta2 expressed in mouse NIH3T3 cells over RARalpha expressed in mouse NIH3T3 cells; type: cell-based
[20] = system: NIH3T3; experiment: Selectivity for RARbeta2 expressed in mouse NIH3T3 cells over RARgamma expressed in mouse NIH3T3 cells; type: cell-based
[21] = system: NIH3T3; experiment: Selectivity for RARbeta2 expressed in mouse NIH3T3 cells over RARbeta1 expressed in mouse NIH3T3 cells; type: cell-based
[22] = Clearance in rat; type: ADME, organism-based; conditions: in vivo
[23] = target: T6, Retinoic acid receptor alpha (Homo sapiens) (UniProt P10276); experiment: Activity at RARalpha expressed in mouse NIH3T3 cells at <10 uM by R-SAT assay relative to Am-580; type: cell-based; outline: as §1
T6 sequence (whole entry): T2 sequence (P10276 whole entry)

## CC(C)CCCCOc1ccc(-c2ccc(C(=O)O)cc2)cc1
[1]
  Efficacy: 75%
[2]
  Efficacy: 28%
[3]
  pEC50: > 5
[4]
  Efficacy: 31%

## CCCCCCCCc1ccc(-c2ccc(C(=O)O)c(F)c2)cc1
[1]
  Efficacy: 114%
[5]
  EC50: 39.8 nM
[6]
  Efficacy: 54%
[7]
  EC50: 398 nM
[3]
  EC50: 2000 nM
[8]
  Efficacy: 84%
[9]
  EC50: 158 nM

## CCCCCCCOc1ccc(-c2ccc(C(=O)O)cc2)cc1
[1]
  Efficacy: 62%
[5]
  EC50: 63.1 nM
[6]
  Activity: inactive
[3]
  pEC50: > 5
[8]
  Activity: inactive
[9]
  pEC50: > 5

## CCCCCCCCc1ccc(-c2ccc(C(=O)O)s2)cc1
[1]
  Activity: inactive
[5]
  pEC50: > 5

## CCCCCCCCc1ccc(-c2ccc(C(=O)O)cc2)cc1
[10]
  solubility: < 1 µg/mL
[11]
  logP: 7.9
[12]
  Activity: Active
[6]
  Efficacy: 29%
[7]
  EC50: 2000 nM
[3]
  EC50: 2510 nM
[4]
  Efficacy: 31%
[13]
  microsomal CLint: 5 µL/min/mg
[14]
  microsomal CLint: 5 µL/min/mg
[15]
  logD: 4.5
[16]
  Activity: Dose-dependent effect
[17]
  Activity: Active
[18]
  Activity: Active
[19]
  fold change (FC): 100
[20]
  fold change (FC): 100
[21]
  fold change (FC): 100

## CCCCCCCc1ccc(-c2ccc(C(=O)O)cc2C)cc1
[1]
  Activity: inactive
[5]
  pEC50: > 5

## CCCCCCCCc1ccc(-c2ccc(C(=O)O)cc2F)cc1
[1]
  Efficacy: 85%
[5]
  EC50: 100 nM

## CC1(C)CCC(C)(C)c2cc(C(=O)Nc3ccc(C(=O)O)cc3)ccc21
[8]
  Efficacy: 99%

## CCCCCCCc1ccc(-c2ccc(C(=O)O)cc2)cc1
[6]
  Efficacy: 230%

## CCCCCCOc1ccc(-c2ccc(C(=O)O)cc2)cc1
[1]
  Efficacy: 72%
[5]
  EC50: 31.6 nM
[6]
  Activity: inactive

## CCCCOCCOc1ccc(-c2ccc(C(=O)O)c(F)c2)cc1
[10]
  solubility: 20 µg/mL (≈ 60.2 µM)
[1]
  Efficacy: 108%
[5]
  EC50: 20 nM
[2]
  Efficacy: 36%
[3]
  EC50: 1580 nM
[4]
  Efficacy: 37%
[13]
  microsomal CLint: 8 µL/min/mg

## CCCCCCCc1ccc(-c2ccc(C(=O)O)s2)cc1
[1]
  Activity: inactive
[5]
  pEC50: > 5

## CCCCCCCCOc1ccc(-c2ccc(C(=O)O)cc2)cc1
[1]
  Efficacy: 70%
[5]
  EC50: 100 nM
[6]
  Efficacy: 49%
[7]
  EC50: 1000 nM

## CCCCOCCOc1nc(-c2ccc(C(=O)O)c(F)c2)sc1C
[1]
  Efficacy: 106%
[6]
  Efficacy: 52%
[7]
  EC50: 398 nM
[3]
  EC50: 631 nM
[8]
  Efficacy: 48%
[9]
  EC50: 501 nM
[13]
  microsomal CLint: 36 µL/min/mg
[14]
  microsomal CLint: 10 µL/min/mg
[22]
  clearance: 41 mL/min/kg

## CCCCCCNC(=O)COc1ccc(-c2ccc(C(=O)O)cc2)cc1
[1]
  Activity: inactive
[5]
  pEC50: > 5

## CCOCCOc1nc(-c2ccc(C(=O)O)cc2)sc1C
[1]
  Efficacy: 78%
[5]
  EC50: 63.1 nM

## CCCCCCCc1cnc(-c2ccc(C(=O)O)cc2)nc1
[1]
  Efficacy: 93%
[5]
  EC50: 1000 nM

## CCCOCCOc1nc(-c2ccc(C(=O)O)cc2)sc1C
[1]
  Efficacy: 100%
[5]
  EC50: 126 nM

## CCCCOCCOc1cc(C)c(-c2ccc(C(=O)O)cc2)cc1C
[1]
  Efficacy: 41%
[5]
  EC50: 251 nM

## CCCCCCCCc1ccc(-c2ccc(C(=O)O)c(C)c2)cc1
[1]
  Efficacy: 84%
[5]
  EC50: 631 nM

## CCCCCCNC(=O)COc1nc(-c2ccc(C(=O)O)cc2)sc1C
[1]
  Efficacy: 85%
[5]
  EC50: 39.8 nM
[2]
  Efficacy: 42%
[23]
  Efficacy: 35%
[8]
  Efficacy: 63%
[9]
  EC50: 631 nM

## CCCCOCCOc1ccc(-c2ccc(C(=O)O)cc2)cc1
[1]
  Efficacy: 78%
[5]
  EC50: 63.1 nM
[6]
  Activity: inactive
[3]
  pEC50: > 5
[8]
  Activity: inactive
[9]
  pEC50: > 5

## CCCCCCCCc1ccc(-c2ccc(C(=O)O)cc2C)cc1
[1]
  Efficacy: 37%
[5]
  EC50: 100 nM

## CCCCOCCOc1nc(-c2ccc(C(=O)O)cc2)sc1C
[1]
  Efficacy: 99%
[5]
  EC50: 79.4 nM
[6]
  Efficacy: 45%
[7]
  EC50: 1260 nM
[4]
  Efficacy: 54%

## CCCCCCCOc1nc(-c2ccc(C(=O)O)cc2)sc1C
[1]
  Activity: inactive
[5]
  pEC50: > 5

## CCCCCCCc1ccc(-c2ccc(C(=O)O)c(F)c2)cc1
[1]
  Efficacy: 50%
[5]
  EC50: 126 nM
